From PubChem
SENP6 block: SENP6 protease inhibition; AID 2599; 1.8% of 330,000 active; inhibition, % at 10 µM; Q9GZR1; Recombinant SENP6 catalytic domain, aminoluciferin luminescence;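 active = inhibition above about 50% at the single tested dose, limit read from the data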
SENP8 block-1: SENP8 protease inhibition. Q96LD8. purified SENP8, Z-RLRGG-aminoluciferin cleavage, luminescence. inhibition, % at 10 µM. 1.2% of 330,000 active; in the data active = inhibition above about 50%
Target sequence (Q96LD8 whole entry, looked up): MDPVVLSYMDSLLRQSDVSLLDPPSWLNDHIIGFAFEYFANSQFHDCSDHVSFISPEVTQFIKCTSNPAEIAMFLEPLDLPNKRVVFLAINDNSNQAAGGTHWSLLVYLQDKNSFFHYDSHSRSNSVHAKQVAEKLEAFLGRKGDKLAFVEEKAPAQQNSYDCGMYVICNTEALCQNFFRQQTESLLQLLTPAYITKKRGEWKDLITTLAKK
SENP7 block: inhibitors of human SENP7 protease | Q9BQF6 | recombinant SENP7, Z-RLRGG-aminoluciferin luminescence, 40 min | inhibition, % at 5 µM | 1.5% of 330,000 active | AID 434973;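 active = inhibition above about 50% at the single test dose, limit read from the data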
SENP1 FRET inh: inhibitors of human SENP1 SUMO protease catalytic domain; Q9P0U3; recombinant SENP1 catalytic domain, CyPet-SUMO1-YPet FRET cleavage; inhibition, % at 10 µM; 0.21% of 360,000 active; AID 624204;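 active = inhibition at least 30% at 10 µM, raw YFP signal under a set limit, fluorescence ratio 0.5 to 1.5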
Target sequence (Q9P0U3 419-644 limits assumed): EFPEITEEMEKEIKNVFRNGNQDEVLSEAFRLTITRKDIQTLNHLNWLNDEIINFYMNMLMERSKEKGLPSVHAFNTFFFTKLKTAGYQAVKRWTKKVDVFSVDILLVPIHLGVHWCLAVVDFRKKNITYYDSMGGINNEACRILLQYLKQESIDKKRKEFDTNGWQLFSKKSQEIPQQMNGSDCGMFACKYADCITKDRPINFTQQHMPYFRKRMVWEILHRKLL
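Assay system: hSENP1 catalytic domain, recombinant. Amount: SENP1 enzyme, 20 pM final. Schedule: 50 min reaction, RT, dark. Technique: FRET, CFP and YFP emission. Control set: no-enzyme wells low, DMSO-plus-enzyme wells high control.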
SENP8 block-2: blocks human SENP8 cleavage of Nedd8 substrate; recombinant SENP8, Nedd8 substrate fluorescence; AID 602440; Q96LD8; inhibition, % at 20 µM; 0.64% of 360,000 active; in the data active = inhibition mostly above about 40%, no sharp cut-off; inactive = mostly below about 27%
SENP8 conf: confirmation of human SENP8 protease inhibitors; shares compounds with SENP7 block; Recombinant SENP8, Z-RLRGG-aminoluciferin luminescence, 60 min; inhibition, % at 12.5 µM; 40% of 6,200 active;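 active = mean inhibition across replicates above about 50%, limit read from the data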
SENP6 conf: confirmation of human SENP6 protease inhibitors. recombinant SENP6, Z-RLRGG-aminoluciferin luminescence. AID 488915. inhibition, % at 12.5 µM. 58% of 6,200 active. shares compounds with SENP7 block
SENP7 conf: confirmation of human SENP7 protease inhibitors; shares compounds with SENP7 block; 69% of 6,200 active; inhibition, % at 12.5 µM; recombinant SENP7, Z-RLRGG-aminoluciferin luminescence, 40 min; AID 488917
Casp3 SENP sel: caspase-3 inhibition (SENP selectivity assay) | shares compounds with SENP7 block | purified caspase-3, Z-DEVD-aminoluciferin luminescence, 60 min | inhibition, % at 12.5 µM | 60% of 6,200 active;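 active = mean inhibition above about 50%, limit read from the data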
Luc interf: counter-screen for SENP inhibitors: luminescence interference | shares compounds with SENP7 block | Pre-incubated SENP8/Z-RLRGG-aminoluciferin, luciferase luminescence interference | inhibition, % at 12.5 µM | 39% of 6,200 active | AID 488919;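 active = mean inhibition above about 50% when retested at one dose, limit read from the data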
Numbers stand for hits; – = inactive; · = no result given. Rows were chosen to be rich in hits. Some 2.5% of all compounds tested hit in one or more screens of this group.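 The calls were made as follows, unless noted: active = mean inhibition above about 50% in the one-dose retest (limit read from the data); inactive = the rest.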

SMILES	SENP6 block	SENP8 block-1	SENP7 block	SENP1 FRET inh	SENP8 block-2	SENP8 conf	SENP6 conf	SENP7 conf	Casp3 SENP sel	Luc interf
O=C(Nc1ccc2c(c1)OCO2)Nc1ccc(F)cc1F	90	73	90	–	–	76	76	98	89	86
COc1ccc(N2CCN(C(=O)c3cc(S(=O)(=O)N4CCCCCC4)ccc3OC)CC2)cc1	–	–	–	–	–	·	·	·	·	·
N/C(=N\OC(=O)Cc1ccccc1[N+](=O)[O-])c1ccccn1	–	–	–	–	–	·	·	·	·	·
COc1ccc(-c2cc3c(c4c2ccn4C)C2CCC3C2)cc1OC (centres undefined)	·	·	·	–	–	·	·	·	·	·
COc1ccc(/C(N)=N/OC(=O)c2ccco2)cc1	91	84	–	–	–	89	90	98	91	86
CCOc1ccc(C(O)C(CN2CCOCC2)c2ccccc2)cc1 (centres undefined)	–	–	–	–	–	·	·	·	·	·
O=C(O)COc1ccccc1/C=N/NC(=O)CSc1nnc(SCc2ccc(Cl)cc2)s1	66	–	–	–	–	–	–	67	–	–
COc1ccc(C)c2sc(=NC(=O)c3cccc(N4C(=O)CCC4=O)c3)n(C)c12	51	–	78	–	–	–	–	–	–	–
c1ccc2nc(-c3ccncc3)ccc2c1	53	–	–	–	–	–	–	60	67	–
CCCSc1ccc2nc(-c3ccccc3)cn2c1	96	96	98	–	–	98	99	102	97	93
Cc1occc1C(=O)O/N=C(\N)c1ccc(Cl)cc1	53	–	61	–	–	–	–	74	69	58
Cc1cc(C(=O)CSc2nnc3ccccn23)c(C)n1-c1ccccc1	62	–	52	–	–	–	–	79	79	61
Cn1c(=O)c2c(SCc3ccccc3)nc(C3CC3)nc2n(C)c1=O	–	–	68	–	–	–	–	–	–	–
COC(=O)c1ccc2nc(Nc3nc4ccc(F)cc4s3)sc2c1	·	·	·	–	–	·	·	·	·	·
CCSCCc1nnc(NC(=O)Nc2cccc(C(F)(F)F)c2)s1	–	–	–	–	–	·	·	·	·	·
CC(=Nc1ccc(O)cc1)c1sc2ccccc2c1O	89	75	79	–	–	80	80	96	68	81
O=C(Nc1ccc(N2CCCC2)cc1)c1cccc(Cl)c1	88.0	87.0	94.3	–	–	–	55.9	51.1	73.3	–
Cc1[nH]nc(SCC(=O)N2CCCCCC2)c1[N+](=O)[O-]	–	52.2	–	–	–	97.9	99.9	102.9	98.9	88.5
COc1ccc(C(=O)NC(=O)Nc2cc(C)ccn2)cc1	83	79	–	–	–	78	78	94	92	68
Fc1cccc(/C=N/Nc2nc3ccccc3[nH]2)c1	–	–	–	·	·	·	·	·	·	·
O=C(/C=C/c1ccccc1Cl)Nc1cccc(O)c1	97.8	93.9	95.9	–	–	96.1	97.0	101.6	90.7	96.4
O=C(O)CSc1cc(NS(=O)(=O)c2cccc([N+](=O)[O-])c2)c2ccccc2c1O	·	·	·	–	–	·	·	·	·	·
O=C(Nc1ccc2c(c1)CCC2)c1c(F)cccc1Cl	–	–	–	–	–	·	·	·	·	·
Cc1[nH][nH]c(=O)c1N=Nc1ccc(Cl)cc1	–	–	–	–	–	·	·	·	·	·
Cc1ccc(C)c(N2CCN(C(=O)Cc3ccc(NC4=NC5CS(=O)(=O)CC5S4)cc3)CC2)c1 (centres undefined)	–	–	–	–	–	·	·	·	·	·
